Measured values collected from several papers.
Lines come from different studies, so protocols differ.
Target: Activin receptor type-1 (ACVR1, Homo sapiens, UniProt Q04771)
One construct used (Q04771 1-509): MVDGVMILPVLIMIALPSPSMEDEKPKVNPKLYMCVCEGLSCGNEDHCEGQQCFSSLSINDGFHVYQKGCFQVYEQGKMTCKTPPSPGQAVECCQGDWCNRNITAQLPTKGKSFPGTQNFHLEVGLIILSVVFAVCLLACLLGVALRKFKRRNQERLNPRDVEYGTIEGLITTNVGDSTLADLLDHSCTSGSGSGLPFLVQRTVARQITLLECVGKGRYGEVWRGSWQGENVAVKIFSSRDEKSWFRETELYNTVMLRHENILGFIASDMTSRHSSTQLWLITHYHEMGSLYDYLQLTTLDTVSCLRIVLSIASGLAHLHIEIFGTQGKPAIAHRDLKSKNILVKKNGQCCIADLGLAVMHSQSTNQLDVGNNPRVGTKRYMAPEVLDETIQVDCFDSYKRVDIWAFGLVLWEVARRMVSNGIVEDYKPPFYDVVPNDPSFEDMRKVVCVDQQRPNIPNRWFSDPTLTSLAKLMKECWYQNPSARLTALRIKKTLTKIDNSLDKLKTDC

| SMILES | observed | mode | technique | tested at | measurement | value |
| --- | --- | --- | --- | --- | --- | --- |
| Cn1c2c(c3ccc(Cl)c(Cl)c31)C(C#N)C(C)(C)NC2=O (stereo not drawn) | thermal stability | – | DSF | 10 µM | ΔTm | 1.1 °C |
| CC(C)CC(=O)N1CCc2nc(-c3ccc(Br)cc3)nc(N(C)Cc3ccccc3)c2C1 | cell-free assay | – | competition with immobilised ligand | 0.1 µM | remaining binding | 100% |
| O=C1NC(=O)c2cc(Nc3ccc(F)cc3)c(Nc3ccc(F)cc3)cc21 | cell-free assay | – | – | 0.5 µM | remaining signal | 92.3% |
| O=C(NS(=O)(=O)c1ccc(NCC2CCOCC2)c([N+](=O)[O-])c1)c1ccc(N2CCN(Cc3ccc(C(F)(F)F)cc3-c3ccc(Cl)cc3)CC2)cc1Oc1cnc2[nH]ccc2c1 | cell-free assay | – | competition with immobilised ligand | 1 µM | remaining binding | 89% |
| Cc1ccc(C(=O)Nc2ccc(CN3CCN(C)CC3)c(C(F)(F)F)c2)cc1C#Cc1cnc2cccnn12 | cell-free assay | – | – | 23.5 nM | remaining signal | 100% |
| Cn1c2c(c3ccc(Cl)c(Cl)c31)C(C#N)C1(CCOCC1)NC2=O (stereo not drawn) | thermal stability | – | DSF | 10 µM | ΔTm | 0.1 °C |
| Nc1cnc(N2CCc3cc(S(=O)(=O)Nc4c(F)cc(Cl)cc4F)cc(N4CCCC4=O)c32)nc1 | cell-free assay | – | competition with immobilised ligand | 1 µM | remaining binding | 100% |
| Cc1cnc(NC2CCOCC2)nc1-n1cnc(C(=O)NC(CN)c2cc(F)cc(Cl)c2)c1 (stereo not drawn) | enzyme activity | inhibitor | radiometric | 1 µM | remaining activity | 96% |
| CC(=O)C1=C(C)N(c2cccc(C(F)(F)F)c2)C(=O)N[C@@H]1c1ccc(C#N)nc1 | cell-free assay | – | competition with immobilised ligand | 1 µM | remaining binding | 74.5% |
| CC(C)(C)c1nc(-c2cccc(NS(=O)(=O)c3c(F)cccc3F)c2F)c(-c2ccnc(N)n2)s1 | enzyme activity | inhibitor | radiometric | 1 µM | remaining activity | 47% |
| Cn1cc(Cl)c2c(Oc3c(F)cc(Nc4cc(Cl)nc(N)n4)cc3F)ccnc21 | cell-free assay | – | competition with immobilised ligand | 0.1 µM | remaining binding | 85% |
| COc1cc(Cl)c(C(=O)N[C@@H](CN[C@H]2CC[C@@H](N)CC2)Cc2ccc(C#N)cc2)cc1-c1ccc(CN[C@H](C)c2ccc(C)cc2)o1 | enzyme activity | inhibitor | – | 1 µM | remaining activity | 89% |
| Cc1ccc(NC(=O)c2ccc(C)c(C(F)(F)F)c2)cc1C#Cc1nn(C2CCC(O)CC2)c2ncnc(N)c12 (stereo not drawn) | cell-free assay | – | – | 10 µM | remaining signal | 77% |
| COc1cc(-c2cn(C3CCc4ccccc4N(CC(F)(F)F)C3=O)nn2)ccc1-n1ccc(C)n1 (stereo not drawn) | cell-free assay | – | competition with immobilised ligand | 1 µM | remaining binding | 100% |
| N#CC1c2c([nH]c3c(Cl)c(Cl)ccc23)C(=O)NC12CCCCC2 (racemic) | thermal stability | – | DSF | 10 µM | ΔTm | 0.1 °C |
| Nc1ncnc2occ(-c3ccc(NC(=O)Nc4cc(C(F)(F)F)ccc4F)cc3)c12 | cell-free assay | – | – | 20 µM | remaining signal | 72% |
| O=C1Nc2ccc(Cl)cc2C1=Cc1cc(Cl)c(O)c(Cl)c1 | cell-free assay | – | – | 0.5 µM | remaining signal | 130% |
| Cn1c2c(Cl)c(Cl)ccc2c2cn[nH]c(=O)c21 | thermal stability | – | DSF | 10 µM | ΔTm | 3.3 °C |
| O=C(Nc1cnn(-c2csc(C(=O)NC3COC3)c2)c1)Nc1c(F)cccc1Cl | enzyme activity | inhibitor | – | 5 µM | remaining activity | 95.7% |
| C#Cc1cccc(Nc2ncnc3cc(OCCOC)c(OCCOC)cc23)c1 | cell-free assay | – | – | 0.5 µM | remaining signal | 101% |
| Cn1c2c(c3ccc(Cl)c(Cl)c31)C(C#N)C1(CCNCC1)NC2=O (racemic) | thermal stability | – | DSF | 10 µM | ΔTm | -0.1 °C |
